Key:
F9 [1] = assay: In vitro promotion of plasminogen activator secretion from F9 (murine teratocarcinoma) cells.; format: functional, cell-based; settings: Mus musculus
Outline: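 F9 murine teratocarcinoma cells grown in DMEM with 15% fetal bovine serum, exposed 3 days to a range of retinoid concentrations. Differentiation quantified by plasminogen activator secretion; AC50 (concentration giving half-maximal secretion) obtained by nonlinear regression.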

[2] = target: T1, Retinoic acid receptor beta (Homo sapiens, UniProt P10826); assay: Binding affinity to retinoic acid receptor beta using [3H]CD 367 as radioligand
T1 sequence (P10826 whole entry): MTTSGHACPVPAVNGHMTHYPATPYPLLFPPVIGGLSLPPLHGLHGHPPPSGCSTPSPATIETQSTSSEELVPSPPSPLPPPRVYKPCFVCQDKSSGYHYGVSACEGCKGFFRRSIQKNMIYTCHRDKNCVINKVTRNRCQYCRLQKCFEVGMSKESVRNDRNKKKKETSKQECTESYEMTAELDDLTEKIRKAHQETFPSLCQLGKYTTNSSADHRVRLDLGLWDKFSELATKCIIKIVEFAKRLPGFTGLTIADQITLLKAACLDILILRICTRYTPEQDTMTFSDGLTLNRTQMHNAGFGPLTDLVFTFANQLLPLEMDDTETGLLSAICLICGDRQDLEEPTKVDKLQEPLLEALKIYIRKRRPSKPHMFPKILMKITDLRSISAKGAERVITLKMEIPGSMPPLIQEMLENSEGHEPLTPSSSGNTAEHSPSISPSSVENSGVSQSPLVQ

[3] = target: T2, Retinoic acid receptor alpha (Homo sapiens, UniProt P10276); assay: Binding affinity to retinoic acid receptor alpha using [3H]CD 367 as radioligand
T2 sequence (P10276 whole entry): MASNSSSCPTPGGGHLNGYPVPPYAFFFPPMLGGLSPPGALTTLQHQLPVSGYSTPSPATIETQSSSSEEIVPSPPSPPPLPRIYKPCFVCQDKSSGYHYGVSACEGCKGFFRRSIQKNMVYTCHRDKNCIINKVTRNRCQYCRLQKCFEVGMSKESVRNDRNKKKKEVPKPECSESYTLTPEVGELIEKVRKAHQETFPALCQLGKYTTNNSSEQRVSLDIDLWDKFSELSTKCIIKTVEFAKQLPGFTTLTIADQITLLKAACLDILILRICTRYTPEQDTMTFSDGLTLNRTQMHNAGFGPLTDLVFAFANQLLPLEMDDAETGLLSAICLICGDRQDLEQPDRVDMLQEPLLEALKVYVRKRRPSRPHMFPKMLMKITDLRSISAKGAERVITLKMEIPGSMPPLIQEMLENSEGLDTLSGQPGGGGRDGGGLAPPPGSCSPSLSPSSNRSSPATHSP

[4] = target: T3, Retinoic acid receptor gamma (Homo sapiens, UniProt P13631); assay: Binding affinity to retinoic acid receptor (RAR) gamma using [3H]CD 367 as radioligand
T3 sequence (P13631 whole entry): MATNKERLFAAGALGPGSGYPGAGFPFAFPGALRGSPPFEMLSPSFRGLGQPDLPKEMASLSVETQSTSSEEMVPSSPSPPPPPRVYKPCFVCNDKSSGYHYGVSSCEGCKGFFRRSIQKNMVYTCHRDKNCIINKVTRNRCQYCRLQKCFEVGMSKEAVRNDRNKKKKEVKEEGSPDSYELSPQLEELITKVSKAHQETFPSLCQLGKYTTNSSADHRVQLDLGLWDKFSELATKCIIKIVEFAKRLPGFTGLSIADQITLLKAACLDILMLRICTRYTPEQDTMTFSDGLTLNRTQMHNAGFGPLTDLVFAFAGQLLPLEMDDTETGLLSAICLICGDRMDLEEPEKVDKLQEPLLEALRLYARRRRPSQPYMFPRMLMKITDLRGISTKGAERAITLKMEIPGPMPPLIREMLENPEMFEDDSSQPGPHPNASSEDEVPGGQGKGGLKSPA

F9 [5] = assay: Compound was evaluated for its inhibitory activity against F9 murine teratocarcinoma cell differentiation; NA=not active; format: functional, cell-based, Mus musculus
F9 [6] = assay: Compound was evaluated for its inhibitory activity against F9 murine teratocarcinoma cell differentiation;NA=not active; format: functional, cell-based, Mus musculus
F9 [7] = assay: Compound was evaluated for its inhibitory activity against F9 murine teratocarcinoma cell differentiation; format: functional, cell-based; settings: Mus musculus

Compound | Ki [2] [nM] | Ki [3] [nM] | Ki [4] [nM] | AC50 (F9 [1]) [nM] | AC50 (F9 [5]) | AC50 (F9 [6]) | IC50 (F9 [7]) [nM] | IC50 (F9 [6])
O=C(O)c1ccc2cc(-c3ccc(C(=O)O)c(C45CC6CC(CC(C6)C4)C5)c3)ccc2c1 | > 10000 | > 10000 | > 10000 | 2000 | – | – | – | –
CC1(c2cc(-c3ccc4cc(C(=O)O)ccc4c3)ccc2O)CCCCC1 | 660 | > 10000 | 121 | 175 | – | – | – | –
CCCCCCOc1ccc(-c2ccc3cc(C(=O)O)ccc3c2)cc1C12CC3CC(CC(C3)C1)C2 | > 10000 | > 10000 | > 10000 | – | Not Active | – | – | –
CC1(C)CCC(C)(C)c2cc(-c3ccc4cc(C(=O)O)ccc4c3)ccc21 | 13 | 580 | 40 | 15 | – | – | – | –
C/C(=C\c1ccc(C(=O)O)cc1)c1ccc2c(c1)C(C)(C)CCC2(C)C | – | – | – | 0.78 | – | – | – | –
O=C(O)c1ccc2cc(-c3ccc(C(O)CO)c(C45CC6CC(CC(C6)C4)C5)c3)ccc2c1 (centres undefined) | 288 | > 10000 | 153 | 73 | – | – | – | –
C/C(=C\c1ccc(C(=O)O)cc1)c1ccc(O)c(C23CC4CC(CC(C4)C2)C3)c1 | 1240 | 1140 | 53 | 66 | – | – | – | –
CC(C)(C)c1cc(-c2ccc3cc(C(=O)O)ccc3c2)ccc1O | 3550 | > 10000 | 200 | – | – | Not Active | – | Not Active
O=C(O)c1ccc2cc(-c3ccc(O)c(C45CC6CC(CC(C6)C4)C5)c3)ccc2c1 [O-DEMETHYLATED ADAPALENE] | 2480 | 6500 | – | 33 | – | – | – | –
CC1=C(/C=C/C(C)=C/C=C/C(C)=C/C(=O)O)C(C)(C)CCC1 [TRETINOIN] | – | – | – | 200 | – | – | – | –

More lines, main results first:

Ki [2] [nM] | Ki [3] [nM] | Ki [4] [nM] | Compound | AC50 (F9 [1]) [nM] | AC50 (F9 [5]) | AC50 (F9 [6]) | IC50 (F9 [7]) [nM] | IC50 (F9 [6])
34 | 1100 | – | COc1ccc(-c2ccc3cc(C(=O)O)ccc3c2)cc1C12CC3CC(CC(C3)C1)C2 | 37 | – | – | – | –
36 | 6500 | 426 | COc1ccc(-c2ccc3cc(C(=O)O)ccc3c2)cc1C(C)(C)C | 200 | – | – | – | –
105 | 460 | 95 | COc1ccc(/C(C)=C/c2ccc(C(=O)O)cc2)cc1C12CC3CC(CC(C3)C1)C2 | 100 | – | – | – | –
158 | > 10000 | 34 | O=C(O)c1ccc2cc(-c3ccc(CC(O)CO)c(C45CC6CC(CC(C6)C4)C5)c3)ccc2c1 (centres undefined) | 100 | – | – | – | –
70 | 610 | 20 | O=C(O)c1ccc(/C=C/c2ccc(O)c(C34CC5CC(CC(C5)C3)C4)c2)cc1 | 1 | – | – | – | –
89 | 5000 | 151 | O=C(O)c1ccc2cc(-c3ccc(OCC(O)CO)c(C45CC6CC(CC(C6)C4)C5)c3)ccc2c1 (centres undefined) | 83 | – | – | – | –
210 | 8500 | 860 | CC1(C)CCOc2ccc(-c3ccc4cc(C(=O)O)ccc4c3)cc21 | 300 | – | – | – | –
90 | 1060 | 27 | C/C(=C\c1ccc(C(=O)O)cc1)c1ccc(O)c(C2(C)CCCCC2)c1 | 300 | – | – | – | –
26 | 1120 | 160 | COc1ccc(-c2ccc3cc(C(=O)O)ccc3c2)cc1C1(C)CCCCC1 | 150 | – | – | – | –
105 | 834 | 85 | C/C(=C\c1ccc(C(=O)O)cc1)c1ccc(O)c(C(C)(C)C)c1 | – | – | Not Active | 700 | –
17 | 420 | 29 | COc1ccc(/C(C)=C/c2ccc(C(=O)O)cc2)cc1C1(C)CCCCC1 | 30 | – | – | – | –
21 | 695 | 72 | O=C(O)c1ccc2cc(-c3ccc(CCCO)c(C45CC6CC(CC(C6)C4)C5)c3)ccc2c1 | 7.5 | – | – | – | –
3 | 5.3 | 2 | CC1(C)CCC(C)(C)c2cc3cc(-c4ccc(C(=O)O)cc4)ccc3cc21 | 0.46 | – | – | – | –
156 | > 10000 | 386 | O=C(O)c1ccc2cc(-c3ccc(CO)c(C45CC6CC(CC(C6)C4)C5)c3)ccc2c1 | 460 | – | – | – | –
12 | 130 | 13 | COc1ccc(/C(C)=C/c2ccc(C(=O)O)cc2)cc1C(C)(C)C | 30 | – | – | – | –
